Assay results from different studies.
Each line is one published result; the experiments were not run side by side.
Cell line: A549
Read-out: cell growth or viability

Compound | assay | setting | measurement | value
CCN(Cc1cnc2nc(N)nc(N)c2n1)c1ccc(C(=O)c2ccccc2)cc1 | ATP luminescence | – | GI50 | 0.23 µM
CC(C)=CCc1c(O)c(CC=C(C)C)c2occ(-c3ccc(O)cc3)c(=O)c2c1O | MTT | 100 µg/mL | viability | 121%
C=C(C)[C@H](CC=C(C)C)Cc1c(O)cc(O)c2c1O[C@H](c1ccc(O)cc1O)CC2=O | MTT | 48 h | IC50 | 18.1 µM
O=C1OC2(c3ccccc31)c1ccc(O)c(Br)c1Oc1c2ccc(O)c1Br | CCK-8 | 48 h | CC50 | > 200 µM
COc1cccc2c1C(=O)c1c(O)c3c(c(O)c1C2=O)C[C@@](O)(C(=O)CO)C[C@@H]3O[C@H]1C[C@H](N)[C@H](O)[C@H](C)O1 | MTT | 48 h | IC50 | 1.4 µM
O=C1OC2(c3ccc(O)cc3Oc3cc(O)ccc32)c2ccccc21 | CCK-8 | 48 h | CC50 | > 200 µM
CCCCCCCCCC#CCCCCC(=O)O | MTS | 24 h | IC50 | 16 µM
C=C(C)[C@H](CC=C(C)C)Cc1c(O)cc(OC)c(C(=O)/C=C/c2ccc(O)cc2O)c1O | MTT | – | IC50 | 57.1 µM
O=C(O)c1ccc2c(c1)C(=O)OC21c2ccc(O)cc2Oc2cc(O)ccc21 | CCK-8 | 48 h | CC50 | > 200 µM
Nc1nc(N)c2nc(CNc3cccc4ccccc34)cnc2n1 | ATP luminescence | – | GI50 | 1.29 µM
O=C(O)CCCC/C=C\CCCc1ccccc1 | MTS | – | IC50 | 61 µM
O=C1OC2(c3ccccc31)c1cc(Br)c(O)c(Br)c1Oc1c2cc(Br)c(O)c1Br | CCK-8 | 48 h | CC50 | > 200 µM
Nc1nc(N)c2nc(CNc3ccc(C(=O)c4ccccc4)cc3)cnc2n1 | ATP luminescence | – | GI50 | 13.7 µM
O=C1OC2(c3ccccc31)c1ccc(O)c(I)c1Oc1c2ccc(O)c1I | CCK-8 | 48 h | CC50 | > 200 µM
COc1ccc(S(=O)(=O)ON=C2C=C(C)C(=O)C(C)=C2)cc1 | – | – | CC50 | > 30 µM
